Data from ChEMBL document CHEMBL5357045, “Development of pharmacophore models for AcrB protein and the identification of potential adjuvant candidates for overcoming efflux-mediated colistin resistance” (2024).
≈ marks a conversion by molar mass, not a printed value. Calls of active or inactive are those of the source.

Columns and labels:
[1] = system: Escherichia coli; assay: Antibacterial activity against Escherichia coli; assay type: functional
[2] = system: Klebsiella pneumoniae; assay: Antibacterial activity against Klebsiella pneumoniae UK48 assessed as efflux pump inhibition by measuring mean fluorescence intensity incubated for 30 mins by EtBr staining based assay; assay type: functional, organism-based
Summary of the method: (§1)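 Isolates grown in LB broth and adjusted to 0.5 McFarland. Cultures with no drug, CCCP or test agent (fraction of each agent's MIC per isolate) were shaken 30 min at 37 °C, then swabbed cartwheel-style onto TSA plates containing EtBr 2.5 mg L⁻¹ and incubated 18 h at 37 °C. Swab fluorescence was imaged and mean intensity compared by Student's t-test. K. pneumoniae ATCC13882 and SDL79 served as controls.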

[3] = system: Morganella morganii; assay: Antibacterial activity against Morganella morganii UM869 assessed as efflux pump inhibition by measuring mean fluorescence intensity incubated for 30 mins by EtBr staining based assay; assay type: functional, organism-based; summary of the method: as §1
[4] = system: Klebsiella pneumoniae; assay: Synergistic antibacterial activity against Klebsiella pneumoniae UK48 in presence of colistin by checkerboard assay; assay type: functional
Summary of the method: (§2)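 Checkerboard run in triplicate in cation-supplemented Mueller–Hinton broth. Colistin 512 to 1 µg mL−1 is crossed with argatroban 256 to 2 µg mL−1. Inoculum is ~5–6×10^5 CFU mL−1, incubated 37 °C for 24 h. ΣFIC = C_A/MIC_A + C_B/MIC_B, where C is each drug's concentration in combination at the MIC well.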

[5] = system: Morganella morganii; assay: Synergistic antibacterial activity against Morganella morganii UM573 in presence of colistin by checkerboard assay; assay type: functional; summary of the method: as §2
[6] = system: Morganella morganii; assay: Antibacterial activity against Morganella morganii UM573 assessed as efflux pump inhibition by measuring mean fluorescence intensity incubated for 30 mins by EtBr staining based assay; assay type: functional, organism-based; summary of the method: as §1
[7] = system: Morganella morganii; assay: Synergistic antibacterial activity against Morganella morganii UM869 in presence of colistin by checkerboard assay; assay type: functional; summary of the method: as §2
[8] = system: Morganella morganii; assay: Antibacterial activity against Morganella morganii UM573 incubated for 16 to 18 hrs by broth microdilution method; assay type: functional; details: time 16-18 hrs
Summary of the method: (§3)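 CLSI broth microdilution in cation-adjusted Mueller–Hinton broth, inoculum 5×10^5 CFU mL−1. Ranges tested: colistin 1024–2 μg mL−1, CCCP 80–1 μg mL−1, argatroban 1024–2 μg mL−1. Incubation is 37 °C for 16–18 h. Growth is visualized with triphenyl tetrazolium chloride, and the MIC is interpreted by CLSI breakpoint criteria.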

[9] = system: Klebsiella pneumoniae; assay: Antibacterial activity against Klebsiella pneumoniae UK48 incubated for 16 to 18 hrs by broth microdilution method; assay type: functional; details: time 16-18 hrs; summary of the method: as §3
[10] = system: Klebsiella pneumoniae; assay: Bacteriostatic activity against Klebsiella pneumoniae UK48 incubated for 24 hrs by time-kill assay; assay type: functional, organism-based
Summary of the method: (§4)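 Log-phase cultures (~5×10^6 CFU mL−1) in cation-adjusted Mueller–Hinton broth at 37 °C are given drugs alone or combined at ¼ MIC; untreated growth is the control. At 0, 4, 8, 12 and 24 h, samples are diluted […] in 0.7% NaCl, 100 µL is plated on Mueller–Hinton agar overnight at 37 °C, and colonies are counted. Three repeats, mean reported.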

[11] = system: Morganella morganii; assay: Bacteriostatic activity against Morganella morganii UM869 incubated for 24 hrs by time-kill assay; assay type: functional, organism-based; summary of the method: as §4
[12] = system: Morganella morganii; assay: Bacteriostatic activity against Morganella morganii UM573 incubated for 24 hrs by time-kill assay; assay type: functional, organism-based; summary of the method: as §4
[13] = system: Morganella morganii; assay: Antibacterial activity against Morganella morganii UM869 incubated for 16 to 18 hrs by broth microdilution method; assay type: functional; details: time 16-18 hrs; summary of the method: as §3
[14] = system: Escherichia coli; assay: Antibacterial activity against Escherichia coli by broth dilution method; assay type: functional
[15] = system: Escherichia coli; assay: Antibacterial activity against Escherichia coli BW25113; assay type: functional
[16] = system: Escherichia coli; assay: Antibacterial activity against Escherichia coli ATCC 35218; assay type: functional
[17] = system: Escherichia coli; assay: Antibacterial activity against Escherichia coli AG100A; assay type: functional
[18] = system: Escherichia coli; assay: Antibacterial activity against Escherichia coli APEC_O2; assay type: functional

With `CC1(C)Cc2c(C#N)c(SCCc3ccccc3)nc(N3CCOCC3)c2CO1` the MIC [1] was 4.05 µg/mL (≈ 9.89 µM).
With `C[C@@H]1CNc2c(cccc2S(=O)(=O)N[C@@H](CCCNC(=N)N)C(=O)N2CC[C@@H](C)C[C@@H]2C(=O)O)C1` the Activity [2] was “Active”, the Activity [3] was “Active” and the MIC [4] was 64 µg/mL. The MIC [5] was 128 µg/mL, the Activity [6] was “Active” and the MIC [7] was 128 µg/mL. For the same molecule, the MIC [8] was ≥ 512 µg/mL, the MIC [9] was ≥ 512 µg/mL and the Activity [10] was “inactive”. For the same molecule, the Activity [11] was “inactive”, the Activity [12] was “inactive” and the MIC [13] was ≥ 512 µg/mL.
`O=C(Nc1ccccc1)c1ccccc1C(=O)Nc1ccccc1` was tested, and the MIC [14] was 64 µg/mL (≈ 202 µM).
Work on `CN(C)CCC=C1c2ccccc2CCc2ccccc21` [AMITRIPTYLINE] yielded an MIC [15] of 444 µg/mL (≈ 1600 µM).
Work on `C[C@H]1[C@@H](O)O[C@@H]2O[C@@]3(C)CC[C@H]4[C@H](C)CC[C@@H]1[C@@]24OO3` [ARTENIMOL] yielded an MIC [16] of 1020 µg/mL (≈ 3600 µM).
For `C[C@H]1[C@H](OC(=O)CCC(=O)O)O[C@@H]2O[C@@]3(C)CC[C@H]4[C@H](C)CC[C@@H]1[C@@]24OO3` [ARTESUNATE], the MIC [16] was 4100 µg/mL (≈ 10700 µM).
With `N#CC(C#N)=NNc1cccc(Cl)c1` [CARBONYL CYANIDE M-CHLOROPHENYLHYDRAZONE] the Activity [2] was “Active”, the Activity [3] was “Active” and the Activity [6] was “Active”. The MIC [8] was 20 µg/mL (≈ 97.7 µM), the MIC [9] was 5 µg/mL (≈ 24.4 µM) and the Activity [10] was “Active”. For the same molecule, the Activity [11] was “Active”, the Activity [12] was “Active” and the MIC [13] was 20 µg/mL (≈ 97.7 µM).
`CN(C)CCCN1c2ccccc2Sc2ccc(Cl)cc21` [CHLORPROMAZINE] gave an MIC [15] of 256 µg/mL (≈ 803 µM).
With `O=c1c(-c2ccc(O)cc2)coc2cc(O)ccc12` [DAIDZEIN] the MIC [1] was 16 µg/mL (≈ 62.9 µM).
`OC(c1cc(-c2ccc(C(F)(F)F)cc2)nc(C(F)(F)F)c1)C1CCCCN1` (centres undefined) [ENPIROLINE] showed an MIC [14] of 20.2 µg/mL (≈ 50 µM).
For `CC[C@H]1OC(=O)[C@H](C)[C@@H](O[C@H]2C[C@@](C)(OC)[C@@H](O)[C@H](C)O2)[C@H](C)[C@@H](O[C@@H]2O[C@H](C)C[C@H](N(C)C)[C@H]2O)[C@](C)(O)C[C@@H](C)C(=O)[C@H](C)[C@@H](O)[C@]1(C)O` [ERYTHROMYCIN], the MIC [1] was 367 µg/mL (≈ 500 µM).
Molecule `CC(C)=CCC/C(C)=C/CO` [GERANIOL] has an MIC [17] of 64 µg/mL (≈ 415 µM).
With `CC[n+]1c(-c2ccccc2)c2cc(N)ccc2c2ccc(N)cc21` [HOMIDIUM] the MIC [1] was 512 µg/mL.
Work on `CC(=O)NC[C@H]1CN(c2ccc(N3CCOCC3)c(F)c2)C(=O)O1` [LINEZOLID] yielded an MIC [1] of 512 µg/mL (≈ 1520 µM).
Molecule `O=c1c2cc(O)c(O)cc2oc2cc(O)c([C@@H]3O[C@H](CO)[C@@H](O)[C@H](O)[C@H]3O)c(O)c12` [MANGIFERIN] has an MIC [15] of 512 µg/mL (≈ 1210 µM).
`O=C(Cc1cccs1)N[C@@H]1C(=O)N2C(C(=O)O)=C(/C=C/c3ccc([N+](=O)[O-])cc3[N+](=O)[O-])CS[C@H]12` [NITROCEFIN] gave an MIC [1] of 1.9 µg/mL (≈ 3.68 µM).
Work on `CC(Cc1ccc(O)c(O)c1)C(C)Cc1ccc(O)c(O)c1` (centres undefined) [NORDIHYDROGUAIARETIC ACID] yielded an MIC [15] of 512 µg/mL (≈ 1690 µM).
`Cc1onc(-c2ccccc2)c1C(=O)N[C@@H]1C(=O)N2[C@@H]1SC(C)(C)[C@@H]2C(=O)O` [OXACILLIN] showed an MIC [1] of 1020 µg/mL (≈ 2550 µM).
With `O=c1[nH]c2ccccc2n1C1CCN(CCCC(c2ccc(F)cc2)c2ccc(F)cc2)CC1` [PIMOZIDE] the MIC [1] was 92.3 µg/mL (≈ 200 µM).
For `CC1=CC(=O)c2c(O)cccc2C1=O` [PLUMBAGIN], the MIC [15] was 128 µg/mL (≈ 680 µM).
Work on `O=c1c(O)c(-c2ccc(O)c(O)c2)oc2cc(O)cc(O)c12` [QUERCETIN] yielded an MIC [15] of 1020 µg/mL (≈ 3390 µM).
In the case of `Nc1ccnc2ccccc12` [QUINOLIN-4-AMINE], the MIC [14] is reported as 14.4 µg/mL (≈ 100 µM).
For `CN[C@H]1CC[C@@H](c2ccc(Cl)c(Cl)c2)c2ccccc21` [SERTRALINE], the MIC [18] was 32 µg/mL (≈ 104 µM).
Work on `CC(C)=CC[C@@H](O)C1=CC(=O)c2c(O)ccc(O)c2C1=O` [SHIKONIN] yielded an MIC [15] of 256 µg/mL (≈ 888 µM).
`C[C@H]1[C@H](C)CC[C@]2(C(=O)O)CC[C@]3(C)C(=CC[C@@H]4[C@@]5(C)CC[C@H](O)C(C)(C)[C@@H]5CC[C@]43C)[C@H]12` [URSOLIC ACID] showed an MIC [1] of 50 µg/mL (≈ 109 µM).
